Laboratory results published in ChEMBL document CHEMBL1145033, “2-Amino-3-benzoylthiophene allosteric enhancers of A1 adenosine agonist binding: new 3, 4-, and 5-modifications” (J Med Chem, 2003).

Each molecule was assayed against T1, Adenosine receptor A1 (Homo sapiens) (UniProt P30542) (assay: Dissociation of [3H]N6-cyclohexyladenosine ([3H]CHA) from CHO-K1 membrane expressing human adenosine A1 receptor after treatment with allosteric enhancer at 100 uM and (R)-PIA).
T1 sequence (whole entry): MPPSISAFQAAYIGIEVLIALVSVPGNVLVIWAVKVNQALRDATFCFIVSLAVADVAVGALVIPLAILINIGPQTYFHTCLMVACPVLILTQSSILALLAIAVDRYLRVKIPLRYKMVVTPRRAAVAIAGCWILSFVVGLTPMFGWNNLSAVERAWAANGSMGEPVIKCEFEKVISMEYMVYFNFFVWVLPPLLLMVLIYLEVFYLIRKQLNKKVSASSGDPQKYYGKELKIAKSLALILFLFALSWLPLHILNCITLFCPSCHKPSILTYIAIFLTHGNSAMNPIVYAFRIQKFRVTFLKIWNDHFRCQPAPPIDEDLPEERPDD
Molecule `Nc1sc(-c2ccccc2)c(-c2ccccc2)c1C(=O)c1cccc2ccccc12` has an Activity of 52.3%.
`Nc1sc(Br)c(-c2ccc([N+](=O)[O-])cc2)c1C(=O)c1ccccc1` gave an Activity of 68.3%.
`N#Cc1ccc(-c2c(Br)sc(N)c2C(=O)c2ccccc2)cc1` showed an Activity of 20.3%.
Work on `Nc1sc(-c2ccccc2)c(-c2ccc(Cl)cc2)c1C(=O)c1cccc2ccccc12` yielded an Activity of 11.9%.
Molecule `Nc1sc(Br)c(-c2ccc(C(F)(F)F)cc2)c1C(=O)c1ccccc1` has an Activity of 80.4%.
`Nc1sc(-c2ccccc2)c(-c2ccccc2)c1C(=O)c1ccc(-c2ccccc2)cc1` showed an Activity of 1.5%.
Work on `Nc1sc(-c2ccccc2)cc1C(=O)OCc1ccccc1` yielded an Activity of 8%.
`CCOC(=O)c1c(N)sc(Br)c1-c1cccc([N+](=O)[O-])c1` was tested, and the Activity was 26%.
`Cc1ccc(-c2c(-c3ccccc3)sc(N)c2C(=O)c2ccc3ccccc3c2)cc1` gave an Activity of 10.9%.
Molecule `Cc1ccc(-c2c(-c3ccccc3)sc(N)c2C(=O)Cc2ccccc2)cc1` has an Activity of 1.9%.
`Nc1sc(-c2ccccc2)c(-c2ccccc2)c1C(=O)N(Cc1ccccc1)Cc1ccccc1` showed an Activity of 14.1%.
With `Cc1ccc(-c2c(-c3ccccc3)sc(N)c2C(=O)c2ccc(-c3ccccc3)cc2)cc1` the Activity was 3.6%.
`Nc1sc(Br)c(-c2ccc3ccccc3c2)c1C(=O)c1ccccc1` gave an Activity of 49.7%.
`Nc1sc(-c2ccccc2)c(-c2ccc(Cl)cc2)c1C(=O)c1ccc(-c2ccccc2)cc1` showed an Activity of 10.5%.
`Nc1sc(-c2ccccc2)c(-c2ccccc2)c1C(=O)OCc1ccccc1` was tested, and the Activity was 18.6%.
Work on `Nc1sc(-c2ccccc2)c(-c2ccc(Cl)cc2)c1C(=O)c1ccc(Cl)cc1` yielded an Activity of 8.7%.
For `Nc1sc(Br)c(-c2cccc(C(F)(F)F)c2)c1C(=O)c1ccccc1`, the Activity was 91%.
Molecule `Nc1sc(-c2ccccc2)c(-c2ccccc2)c1C(=O)c1ccc(Cl)cc1` has an Activity of 10.8%.
With `Nc1sc(-c2ccccc2)c(-c2ccccc2)c1C(=O)OCc1cccc(C(F)(F)F)c1` the Activity was 48%.
Molecule `Cc1sc(N)c(C(=O)c2cccc(C(F)(F)F)c2)c1C` has an Activity of 19%.
`Nc1sc(-c2ccccc2)c(-c2ccccc2)c1C(=O)c1cccc(Cl)c1` gave an Activity of 9.4%.
For `Nc1sc(Br)c(-c2ccc(-c3ccccc3)cc2)c1C(=O)c1ccccc1`, the Activity was 42.7%.
In the case of `Nc1sc(-c2ccccc2)c(-c2ccccc2)c1C(=O)c1ccc2ccccc2c1`, the Activity is reported as 4.2%.
`Cc1ccc(-c2c(-c3ccccc3)sc(N)c2C(=O)OCc2cccc(C(F)(F)F)c2)cc1` showed an Activity of 62.6%.
`Nc1sc(Br)c(-c2cccc([N+](=O)[O-])c2)c1C(=O)c1ccccc1` was tested, and the Activity was 21.8%.
`Nc1sc(-c2ccccc2)c(-c2ccccc2)c1C(=O)c1ccccc1` gave an Activity of 10.7%.
`Cc1ccc(-c2c(-c3ccccc3)sc(N)c2C(=O)c2ccccc2)cc1` showed an Activity of 13.4%.
Molecule `CCOC(=O)c1c(N)sc(-c2ccccc2)c1-c1ccc(Cl)cc1` has an Activity of 42.1%.
`Cc1ccc(-c2c(-c3ccccc3)sc(N)c2C(=O)c2ccc(Cl)cc2)cc1` gave an Activity of 8.4%.
Molecule `Nc1sc(-c2ccccc2)c(-c2ccc(Cl)cc2)c1C(=O)c1ccccc1` has an Activity of 5.6%.
`Cc1ccc(-c2c(-c3ccccc3)sc(N)c2C(=O)c2cccc(Cl)c2)cc1` showed an Activity of 8.1%.

The molecules below were run against T1, Adenosine receptor A1 (Homo sapiens) (assay: Inhibition of antagonist [3H]CPX binding to Adenosine A1 receptor membrane at 100 uM).
Summary of the method: (§1)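 Human A1AR membranes from CHO cells were incubated with 2 nM [3H]CPX and test agent (100 μM) for 90 min at room temperature. Inhibition of equilibrium antagonist binding was then measured.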
With `Cc1sc(N)c(C(=O)c2cccc(C(F)(F)F)c2)c1C` the inhibition was 85%.

The molecules below were run against T1, Adenosine receptor A1 (Homo sapiens) (assay: Inhibition of antagonist [3H]-CPX binding to Adenosine A1 receptor membrane at 100 uM).
Summary of the method: as §1
`Nc1sc(Br)c(-c2cccc(C(F)(F)F)c2)c1C(=O)c1ccccc1` gave an inhibition of 29%.

These molecules were tested against T2, Adenosine receptor A1 (Homo sapiens, UniProt P30542) (assay: Effective dose as dissociation of [3H]N6-cyclohexyladenosine ([3H]CHA) from CHO-K1 membrane after treatment with allosteric enhancer and (R)-PIA).
T2 sequence (P30542 whole entry): T1 sequence (whole entry)
`Nc1sc(Br)c(-c2cccc(C(F)(F)F)c2)c1C(=O)c1ccccc1` showed an EC50 of 6.36 µM.
